UBC13 inh – blocks human UBC13 polyubiquitin chain formation. P61088. TR-FRET. inhibition, % at 20 µM. 330,000 compounds, 0.47% hits. AID 485273; in the data active means inhibition above about 45%, passing the limit was not always enough; inconclusive means no clear call, values can overlap the other calls
Target sequence (P61088 whole entry, looked up): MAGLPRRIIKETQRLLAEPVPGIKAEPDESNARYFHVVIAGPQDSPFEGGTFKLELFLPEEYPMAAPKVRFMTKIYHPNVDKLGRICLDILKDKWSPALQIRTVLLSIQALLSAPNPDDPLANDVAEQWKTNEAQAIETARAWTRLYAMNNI
MEKK2 mut-MEK5 – signal of MEK5 binding to mutant human MEKK2 PB1 domain; bead flow cytometry, Alexa488-MEK5 binding to MEKK2 mutant; percent response, % at 10 µM; 290,000 compounds, 0.35% hits; AID 1530; in the data active means percent response above about 24%, passing the limit was not always enough
UCH37 inh – blocks the human deubiquitinase UCH37; AID 588478; purified proteasome/UCH37, Ub-AMC cleavage fluorescence; inhibition, % (concentration not given with the values); 330,000 compounds, 0.33% hits; Q9Y5K5;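 active means mean inhibition over replicate wells above about 20%, limit read from the data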
Target sequence (Q9Y5K5 whole entry, looked up): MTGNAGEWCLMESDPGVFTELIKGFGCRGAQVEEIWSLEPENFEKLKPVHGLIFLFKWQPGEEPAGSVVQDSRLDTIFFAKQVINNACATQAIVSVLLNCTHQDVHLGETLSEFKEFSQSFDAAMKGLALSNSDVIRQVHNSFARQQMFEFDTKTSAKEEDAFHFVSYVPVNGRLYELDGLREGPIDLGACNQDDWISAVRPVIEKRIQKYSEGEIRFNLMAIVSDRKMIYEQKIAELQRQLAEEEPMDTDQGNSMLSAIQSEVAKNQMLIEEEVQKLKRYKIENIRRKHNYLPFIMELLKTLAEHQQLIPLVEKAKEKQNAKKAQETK
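Material: human UCH37 enzyme supplied as purified proteasome complex. Measure: % inhibition of Ub-AMC cleavage fluorescence. Medium: pH 7.4 Tris-HCl (50 mM) with ovalbumin, ATP-MgCl2, DTT. Times: 30 min preincubation with enzyme, 25 min cleavage at room temperature. Detection: AMC fluorescence intensity at 355/460 nm.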
MEKK2wt PB1 HTS – raises or lowers MEK5 binding to wildtype human MEKK2 PB1 domain. Q9Y2U5. bead flow cytometry, Alexa488-MEK5 binding to MEKK2 WT; actives lie on both sides. binding response (% of control), % at 10 µM. 290,000 compounds, 1.1% hits. AID 1531; in the data active means binding response below about 67% or above about 130%; inconclusive means no clear call, values can overlap the other calls; inactive means in between
MEKK3 PB1 HTS – MEKK3-MEK5 PB1 interaction, increase or decrease; 290,000 compounds, 1.4% hits; binding response (% of control), % at 10 µM; Q99759; bead-based flow cytometry, Alexa488-MEK5 binding to MEKK3; actives lie on both sides; 0 = blocked by unlabeled MEK5, 100 = vehicle;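 active means binding response more than 3 SD above or below the average of its plate-row segment, actives on both sides; inconclusive means wells at one plate position flagged as instrument error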;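 further: Alexa488 bead fluorescence after subtracting the streptavidin-only scavenger bead signal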
Apaf-1 inh – blocks human Apaf-1 apoptosome activity; O14727; reconstituted apoptosome caspase-3 activity, DEVD-Rh110 fluorescence; inhibition, % at 20 µM; 330,000 compounds, 0.71% hits; AID 489030; active means inhibition of at least 40% at 20 µM
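Medium: Hepes buffer, pH 7.5 / System: biochemical Apaf-1 apoptosome reconstitution / Measured by: Rh110 fluorescence, excitation 480 nm, emission 540 nm / Times: compound with Apaf-1, dATP, procaspase-3 30 min, then 50 min reaction, room temperature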
Casp3 counter – counter-screen for UBC13 inhibitors: human caspase-3 inhibition. shares compounds with UBC13 inh. Recombinant caspase-3, Caspase-Glo 3/7 luminescence, 60 min. inhibition, % at 20 µM. 1,400 compounds, 4% hits;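 active means mean inhibition across replicates above about 26%, limit read from the data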
Target sequence (P42574 whole entry, looked up): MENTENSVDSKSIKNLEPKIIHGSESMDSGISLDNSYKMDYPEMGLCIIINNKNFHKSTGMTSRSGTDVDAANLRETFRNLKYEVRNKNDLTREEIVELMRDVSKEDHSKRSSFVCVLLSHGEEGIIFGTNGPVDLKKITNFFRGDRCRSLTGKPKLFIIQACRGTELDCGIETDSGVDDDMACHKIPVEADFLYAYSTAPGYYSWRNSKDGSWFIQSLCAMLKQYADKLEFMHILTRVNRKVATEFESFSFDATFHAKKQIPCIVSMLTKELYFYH
UBC13 confirm – human UBC13 polyubiquitin inhibition, confirmed | shares compounds with UBC13 inh | UBC13 polyubiquitination, TR-FRET, biochemical | inhibition, % at 10 µM | 1,400 compounds, 68% hits; in the data active means inhibition above about 45%; inconclusive means no clear call, values can overlap the other calls
Large screens that a line does not name were inactive (follow-up assays come after a bar, where shown). Compounds with a hit are over-represented: about 3% of the library has one in this group of screens.

Cn1c(SCC(=O)N2CCN(c3cccc(Cl)c3)CC2)nnc1-c1ccncc1	none
O=C(O)c1nn2cc(CCO)cnc2c1Cl	none
Cc1cc(Sc2nnc(/N=C/N(C)C)s2)c2ccccc2n1	UBC13 inh 55 (no result: UCH37 inh) | Casp3 counter inactive | UBC13 confirm 65
COc1ccc2nc3oc(C(=O)NC4CCN(Cc5ccccc5)CC4)cc3cc2c1	UBC13 inh 58 | Casp3 counter inactive | UBC13 confirm inactive
O=C(Nc1cccnc1)c1sc(Nc2ccccc2)nc1-c1ccccc1	UBC13 inh 48 | Casp3 counter inactive | UBC13 confirm inactive
CCC1CCCCN1CCCNC(=O)C1CCN(c2ncnc3c2nc2n3CCCCC2)CC1 (stereo not given)	UBC13 inh 53 | Casp3 counter inactive | UBC13 confirm 63
CC(C)(C)c1cc(-c2nc(N)nc(N)n2)c(O)c(C(C)(C)C)c1	UBC13 inh 51 (no result: MEKK2 mut-MEK5, MEKK2wt PB1 HTS, MEKK3 PB1 HTS) | Casp3 counter inactive | UBC13 confirm inactive
CCCOC(=O)c1ccc(NC(=O)Cc2cccs2)cc1	none
O=S(=O)(NC1CCCC1)c1ccc(S(=O)(=O)NC2CCCC2)cc1	none
Cc1c(OC(C(=O)O)c2ccccc2)ccc2c3c(c(=O)oc12)CCC3 (stereo not given)	none
CCOc1ccc(-c2n[nH]c(C)c2Oc2ccccc2OC)c(O)c1	none
c1coc(-c2nc(-c3ccco3)c(-c3ccco3)nc2-c2ccco2)c1	UBC13 inh 77, Apaf-1 inh 63 | Casp3 counter inactive | UBC13 confirm 64
O=C(CSc1nnc2ccc(-c3ccccn3)nn12)Nc1ccccc1	none (no result: MEKK2 mut-MEK5, MEKK2wt PB1 HTS, MEKK3 PB1 HTS)
NS(=O)(=O)c1cc(C(=O)OCC(=O)NC2CCCCCCC2)ccc1Cl	none (no result: MEKK2 mut-MEK5, MEKK2wt PB1 HTS, MEKK3 PB1 HTS)
Cn1c(=O)cc(SCC(=O)NCCCN2CCN(c3ccc(F)cc3)CC2)c2ccccc21	UBC13 inh 82 | Casp3 counter inactive | UBC13 confirm inconclusive
CCc1ccc(Nc2n[n+](-c3ccccc3)c(-c3c(Cl)cccc3Cl)s2)cc1	UBC13 inh 46.5, Apaf-1 inh 43.6 | Casp3 counter inactive | UBC13 confirm inactive
Cc1ccc(NC(=O)c2cc(S(=O)(=O)NCCC3=CCCCC3)ccc2F)cc1F	none
Cn1c(=O)cc(SCC(=O)NCc2ccc(F)cc2)c2ccccc21	none
C#CCOCCOCCOCCNc1nc(N2CCN(C(=O)[C@H](CCC(=O)O)n3cc(C(N)CC(C)C)nn3)CC2)nc(N2CCN(C(=O)[C@H](Cc3cc4ccccc4[nH]3)n3cc(C(N)CC(C)C)nn3)CC2)n1 (stereo not given in full)	none
COc1ccc(Cl)cc1NC(=O)CN1CCC(n2nnc3cc(C)ccc32)CC1	UBC13 inh 46 | Casp3 counter inactive | UBC13 confirm 51
COc1ccc2[nH]cc(CCNC(=O)Nc3ccccc3)c2c1	UBC13 inh 52 | Casp3 counter inactive | UBC13 confirm inactive
O=C(O)CCN1CCc2ccccc21	none
CCOc1ccc(N2C(=O)C3C(c4ccccc4)=NN(c4ccccc4)C3C2=O)cc1 (stereo not given)	UBC13 inh 56 | Casp3 counter inactive | UBC13 confirm inactive
CSc1nc(N2CCOCC2)c2c(c1C#N)CCCCC2	UBC13 inh 52.6 | Casp3 counter inactive | UBC13 confirm inconclusive
NS(=O)(=O)c1ccc(CCNC(=O)C2CCN(c3ncnc4c3nc3n4CCCCC3)CC2)cc1	UBC13 inh 55 | Casp3 counter inactive | UBC13 confirm 59
COc1cccc(CN(C)C(=O)c2ccc(NS(=O)(=O)c3ccc(F)cc3)cc2)c1OC	none (no result: MEKK2 mut-MEK5, MEKK2wt PB1 HTS, MEKK3 PB1 HTS)
COc1cc(C(CCN2CCN(c3ccccc3)CC2)c2c(OC)cc(OC)c3c(C)cc(=O)oc23)cc(OC)c1OC (stereo not given)	none
CSCCC(NC(=O)c1ccccc1Cl)C(=O)NNC(=O)c1csc(N2CCOCC2)n1 (stereo not given)	UBC13 inh 50 (no result: MEKK2 mut-MEK5, MEKK2wt PB1 HTS, MEKK3 PB1 HTS) | Casp3 counter inactive | UBC13 confirm 57
CN1CCN(C(=O)CN(C)S(=O)(=O)c2cc(Cl)ccc2Cl)CC1	none
CCCCN1C(=N)N([C@@H](CCC)CN2CCC[C@H]2CN2C(N)=NC[C@H]2CC(C)C)C[C@H]1Cc1ccccc1	UBC13 inh 51 (no result: MEKK2 mut-MEK5, MEKK2wt PB1 HTS, MEKK3 PB1 HTS) | Casp3 counter inactive | UBC13 confirm inactive
COc1cccc(C(=O)N2CCN(C(=O)c3ccc(-c4ccccc4)cc3)CC2)c1OC	none
NCCCCc1ccc2ccc3cccc4ccc1c2c34	UBC13 inh 49 (no result: MEKK2 mut-MEK5, MEKK2wt PB1 HTS, MEKK3 PB1 HTS) | Casp3 counter inactive | UBC13 confirm 85
COc1ccc(C(C)=O)cc1COC(=O)CNC(=O)C1CCCCC1	none (no result: MEKK2 mut-MEK5, MEKK2wt PB1 HTS, MEKK3 PB1 HTS)
CCOc1ccc(C(C(=O)NCC2CCCO2)N(C(=O)c2snc(C(N)=O)c2N)c2ccccc2F)cc1 (stereo not given)	UBC13 inh 48 (no result: UCH37 inh) | Casp3 counter inactive | UBC13 confirm 48
O=C1CN(C(=O)c2ccc(F)c(S(=O)(=O)N3CCOCC3)c2)c2ccccc2N1	none
C[C@]12CCC(=O)C=C1C=C[C@@H]1[C@@H]2CC[C@@]2(C)[C@H]1CC[C@@]21CCC(=O)O1	UBC13 inh 76 | Casp3 counter inactive | UBC13 confirm inactive
Cc1nnc(NC(=O)NC(C)N2C(=O)C3C4C=CC(C4)C3C2=O)s1 (stereo not given)	none
CCOc1ccc(NC(=O)NNC(=O)c2ccc3ccccc3c2O)cc1	UBC13 inh 49 | Casp3 counter inactive | UBC13 confirm inactive
O[C@@H](c1cc(C(F)(F)F)nc2c(C(F)(F)F)cccc12)[C@H]1CCCCN1	UBC13 inh 64, Apaf-1 inh 52 (no result: MEKK2 mut-MEK5, MEKK2wt PB1 HTS, MEKK3 PB1 HTS) | Casp3 counter inactive | UBC13 confirm inactive
CCCC(C(=O)NC(C)(C)C)N(Cc1ccccc1Cl)C(=O)c1snc(C(N)=O)c1N (stereo not given)	UBC13 inh 48.7 | Casp3 counter inactive | UBC13 confirm 60.7
CC(C)(C)NCc1cc(Br)ccc1OCc1cccs1	UBC13 inh 66 (no result: UCH37 inh) | Casp3 counter inactive | UBC13 confirm inactive
CN(C)c1ccc(-c2sc(Nc3ccccc3)n[n+]2-c2ccc(F)cc2)cc1	none
CC(C)(C)OC(=O)[C@H](CCCCN)NC(=O)c1[nH]cnc1C(=O)N[C@@H](Cc1ccccc1)C(=O)OCc1ccccc1	UBC13 inh 72, Apaf-1 inh 65 (no result: MEKK2 mut-MEK5, MEKK2wt PB1 HTS, MEKK3 PB1 HTS) | Casp3 counter inactive | UBC13 confirm 69
CCOC(=O)c1c(C)[nH]c(C2=NNC(=NC3CC3)SC2)c1C	UBC13 inh 77 | Casp3 counter 73 | UBC13 confirm 101
CCO[C@@H]1OC(C(=O)N2CCN(Cc3ccc4c(c3)OCO4)CC2)=C[C@H](c2ccc(Br)cc2)[C@H]1CCCO	none
C/C(=N\NC(=O)CSCc1ccc([N+](=O)[O-])cc1)c1ccccc1O	UBC13 inh 84 (no result: UCH37 inh) | Casp3 counter inactive | UBC13 confirm 95
COc1ccc([N+](=O)[O-])cc1N(CC(=O)NC1CCCCC1)S(C)(=O)=O	none
Cc1ccc(CN2CCC(CNC(=O)c3ccc(NC(=O)C4=CSCCO4)cc3)CC2)cc1	UBC13 inh 72 | Casp3 counter inactive | UBC13 confirm 96
